In publication PMC9401512 (Clinical Cancer Research, 2021):
Marks after values point to notes of the source that are not given here.

Columns and labels:
[1] = test system: adults with ER-positive breast cancer; test: Dose-limiting toxicities in the first 28-day treatment cycle; assay type: in vivo, human
[2] = test system: adults with ER-positive breast cancer; test: Adverse events, serious AEs, deaths, discontinuations; assay type: in vivo, human
How it was run: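 Open-label phase I/Ib escalation in adults with ER-positive advanced breast cancer. Oral test compound was given once or twice daily, alone or with one of two partner agents, in continuous 28-day cycles. AEs were defined and graded per CTCAE v4.03. The safety set was treated participants with ≥1 valid postbaseline safety assessment. Fed/fasted data were pooled.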

[3] = LSZ102 clinical pharmacokinetics; assay type: in vivo, human
[4] = test system: ER-positive breast cancer; test: Investigator-assessed clinical response; assay type: in vivo, human
How it was run: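 Local investigator assessed response per RECIST v1.1 in all participants receiving ≥1 dose. ORR = confirmed CR+PR. CBR = CR+PR plus SD or non-CR/non-PD maintained ≥24 weeks. PFS was estimated by Kaplan–Meier. Data were grouped by total daily dose, pooling fed, fasted and food-independent dosing.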

ER protein = test: Paired biopsy ER protein by IHC; assay type: in vivo, human; conditions: cycle 1 day 15, single agent
[5] = cited from earlier work

## CC(F)(F)c1cc(F)ccc1-c1sc2cc(O)ccc2c1Oc1ccc(/C=C/C(=O)O)cc1 [LSZ102]
[1]; 450 mg QD
  DLT: ALT increased, participants: 1^b
  DLT: AST increased, participants: 1^b
[1]; 600 mg QD
  DLT: Vomiting, participants: 1
[1]; 900 mg QD
  DLT: Diarrhea, participants: 2
[1]; first 28-day cycle, whole arm
  DLTs, participants: 5%
[1]; in vivo
  Recommended dose for expansion: LSZ102 dose: 450 mg once daily
[1]; total daily dose 200 mg, QD (n = 4)
  Participants with ≥ 1 DLT, n (%): 0 n (%)
[1]; total daily dose 400 mg, BID (n = 3)
  Participants with ≥ 1 DLT, n (%): 0 n (%)
[1]; total daily dose 400 mg, QD (n = 6)
  Participants with ≥ 1 DLT, n (%): 0 n (%)
[1]; total daily dose 450 mg, BID (n = 5)
  Participants with ≥ 1 DLT, n (%): 0 n (%)
[1]; total daily dose 600 mg (n = 28), QD (n = 23)
  Participants with ≥ 1 DLT, n (%): 1 (3.6) n (%)
[1]; total daily dose 600 mg, BID (n = 5)
  Participants with ≥ 1 DLT, n (%): 0 n (%)
[1]; total daily dose 900 mg, QD (n = 6)
  Participants with ≥ 1 DLT, n (%): 2 (33.3) n (%)
[2]; in vivo
  Discontinuations from study treatment: Adverse event, n (%): 2 (2.6) n (%)
  Discontinuations from study treatment: Death, n (%): 0 n (%)
[2]; whole arm
  Deaths on treatment or within 30 days from the last dose, number: 5
  Participants with treatment-related serious AEs, number: 1
[3]; discussion summary
  Time to Cmax: approximately 2 hours
[3]; fasted conditions
  Median time to maximum concentration (Cmax): 2 to 3 h
[4]; human, in vivo
  Discontinuations from study treatment: Progressive disease, n (%): 71 (91.0) n (%)
[4]; whole arm
  Clinical benefit rate (CBR): 7.8%
  Objective response rate (ORR): 1.3%
ER protein
  Biopsy ER H-score change from screening: trend toward dose-dependent ER degradation
[5]
  Increase in LSZ102 exposure with a high-fat high-calorie meal: ~2 fold
